Measurements published in ChEMBL document CHEMBL3098105, “7,7'-Diazaindirubin--a small molecule inhibitor of casein kinase 2 in vitro and in cells” (Bioorg Med Chem, 2014).

Tests used:
[1] = molecular target: Mast/stem cell growth factor receptor Kit (Homo sapiens) (UniProt P10721); assay: Inhibition of KIT (unknown origin) assessed as residual activity at 1 uM relative to control
[2] = molecular target: CDK2/Cyclin A2 (Homo sapiens) (UniProt P24941+P20248); assay: Inhibition of CDK2/CycA (unknown origin) assessed as residual activity at 1 uM relative to control; format: protein-complex assay
[3] = molecular target: Aurora kinase C (Homo sapiens) (UniProt Q9UQB9); assay: Inhibition of Aurora-C (unknown origin) assessed as residual activity at 1 uM relative to control
[4] = system: T47D; assay: Antiproliferative activity against human T47D cells after 3 days by sulforhodamine B assay; format: functional; conditions: 72 h
[5] = system: OVCAR-8; assay: Antiproliferative activity against human OVCAR8 cells after 3 days by sulforhodamine B assay; format: functional; conditions: OVCAR-8, 72 h
Outline: (§1)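 Tested in the NCI 60 cell line panel. GI50 is the concentration giving 50% inhibition of cell growth, and values are the mean of two series of tests.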

[6] = Antiproliferative activity against human OVCAR5 cells after 3 days by sulforhodamine B assay; format: functional; conditions: OVCAR-5, 72 h; outline: as §1
[7] = system: OVCAR-3; assay: Antiproliferative activity against human OVCAR3 cells after 3 days by sulforhodamine B assay; format: functional; conditions: OVCAR-3, 72 h; outline: as §1
[8] = Antiproliferative activity against human OVCAR4 cells after 3 days by sulforhodamine B assay; format: functional; conditions: OVCAR-4, 72 h; outline: as §1
[9] = system: SF-268; assay: Antiproliferative activity against human SF268 cells after 3 days by sulforhodamine B assay; format: functional; conditions: SF-268, 72 h; outline: as §1
[10] = molecular target: Serine/threonine-protein kinase WNK3 (Homo sapiens) (UniProt Q9BYP7); assay: Inhibition of human WNK3 assessed as residual activity at 1 uM relative to control
[11] = molecular target: Serine/threonine-protein kinase ULK3 (Homo sapiens) (UniProt Q6PHR2); assay: Inhibition of human ULK3 assessed as residual activity at 1 uM relative to control
[12] = molecular target: Serine/threonine-protein kinase TAO3 (Homo sapiens) (UniProt Q9H2K8); assay: Inhibition of human TAO3 assessed as residual activity at 1 uM relative to control
[13] = molecular target: Serine/threonine-protein kinase TAO2 (Homo sapiens) (UniProt Q9UL54); assay: Inhibition of human TAO2 assessed as residual activity at 1 uM relative to control
[14] = molecular target: Mitogen-activated protein kinase 13 (Homo sapiens) (UniProt O15264); assay: Inhibition of human SAPK4 assessed as residual activity at 1 uM relative to control
[15] = molecular target: Mitogen-activated protein kinase 11 (Homo sapiens) (UniProt Q15759); assay: Inhibition of human SAPK2beta assessed as residual activity at 1 uM relative to control
[16] = molecular target: Rho-associated protein kinase 1 (Homo sapiens) (UniProt Q13464); assay: Inhibition of human ROCK-1 assessed as residual activity at 1 uM relative to control
[17] = molecular target: Serine/threonine-protein kinase PLK3 (Homo sapiens) (UniProt Q9H4B4); assay: Inhibition of human Plk3 assessed as residual activity at 1 uM relative to control
[18] = system: MCF7; assay: Cell cycle arrest in human MCF7 cells assessed as accumulation at G1 phase at 1 uM after 24 hrs using propidium iodide staining by FACS analysis (reference value: 57.74%); format: functional
[19] = molecular target: Protein kinase C epsilon type (Homo sapiens) (UniProt Q02156); assay: Inhibition of human PKCepsilon assessed as residual activity at 1 uM relative to control
[20] = molecular target: RAC-gamma serine/threonine-protein kinase (Homo sapiens) (UniProt Q9Y243); assay: Inhibition of human PKBgamma assessed as residual activity at 1 uM relative to control
[21] = molecular target: Serine/threonine-protein kinase MARK2 (Homo sapiens) (UniProt Q7KZI7); assay: Inhibition of human PAR1Balpha assessed as residual activity at 1 uM relative to control
[22] = molecular target: Misshapen-like kinase 1 (Homo sapiens) (UniProt Q8N4C8); assay: Inhibition of human MINK assessed as residual activity at 1 uM relative to control
[23] = molecular target: Serine/threonine-protein kinase MARK1 (Homo sapiens) (UniProt Q9P0L2); assay: Inhibition of human MARK1 assessed as residual activity at 1 uM relative to control
[24] = molecular target: Tyrosine-protein kinase HCK (Homo sapiens) (UniProt P08631); assay: Inhibition of human Hck assessed as residual activity at 1 uM relative to control
[25] = molecular target: CDK3/Cyclin E (Homo sapiens) (UniProt P24864+Q00526); assay: Inhibition of human CDK3/cyclinE assessed as residual activity at 1 uM relative to control; format: protein-complex assay
[26] = molecular target: NUAK family SNF1-like kinase 1 (Homo sapiens) (UniProt O60285); assay: Inhibition of human ARK5 assessed as residual activity at 1 uM relative to control
[27] = molecular target: Vascular endothelial growth factor receptor 3 (Homo sapiens) (UniProt P35916); assay: Inhibition of VEGF-R3 (unknown origin) assessed as residual activity at 10 uM relative to control
[28] = molecular target: Glycogen synthase kinase-3 beta (Homo sapiens) (UniProt P49841); assay: Inhibition of GSK3-beta (unknown origin) assessed as residual activity at 10 uM relative to control
[29] = molecular target: Receptor-type tyrosine-protein kinase FLT3 (Homo sapiens) (UniProt P36888); assay: Inhibition of FLT3 (unknown origin) assessed as residual activity at 10 uM relative to control
[30] = molecular target: Tyrosine-protein kinase Fgr (Homo sapiens) (UniProt P09769); assay: Inhibition of FGR (unknown origin) assessed as residual activity at 10 uM relative to control
[31] = molecular target: Focal adhesion kinase 1 (Homo sapiens) (UniProt Q05397); assay: Inhibition of FAK fl (unknown origin) assessed as residual activity at 10 uM relative to control
[32] = molecular target: T1, Aurora kinase A (Homo sapiens) (UniProt O14965); assay: Inhibition of Aurora-A (unknown origin) assessed as residual activity at 10 uM relative to control
T1 sequence (whole entry): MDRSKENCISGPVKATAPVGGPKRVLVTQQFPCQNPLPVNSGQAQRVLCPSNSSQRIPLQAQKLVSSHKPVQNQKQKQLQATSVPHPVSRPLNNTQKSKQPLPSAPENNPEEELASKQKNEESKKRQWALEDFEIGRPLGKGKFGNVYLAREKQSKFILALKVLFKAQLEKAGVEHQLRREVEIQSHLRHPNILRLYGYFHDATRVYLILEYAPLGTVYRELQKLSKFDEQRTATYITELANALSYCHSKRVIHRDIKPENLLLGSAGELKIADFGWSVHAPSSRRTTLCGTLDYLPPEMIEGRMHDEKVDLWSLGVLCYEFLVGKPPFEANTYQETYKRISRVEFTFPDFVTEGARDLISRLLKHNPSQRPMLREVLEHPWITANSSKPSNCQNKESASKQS

[33] = molecular target: Vascular endothelial growth factor receptor 3 (Homo sapiens) (UniProt P35916); assay: Inhibition of VEGF-R3 (unknown origin) assessed as residual activity at 1 uM relative to control
[34] = molecular target: Proto-oncogene tyrosine-protein kinase Src (Homo sapiens) (UniProt P12931); assay: Inhibition of SRC (unknown origin) assessed as residual activity at 1 uM relative to control

Vascular endothelial growth factor receptor 3 (Homo sapiens), sequence (P35916 whole entry): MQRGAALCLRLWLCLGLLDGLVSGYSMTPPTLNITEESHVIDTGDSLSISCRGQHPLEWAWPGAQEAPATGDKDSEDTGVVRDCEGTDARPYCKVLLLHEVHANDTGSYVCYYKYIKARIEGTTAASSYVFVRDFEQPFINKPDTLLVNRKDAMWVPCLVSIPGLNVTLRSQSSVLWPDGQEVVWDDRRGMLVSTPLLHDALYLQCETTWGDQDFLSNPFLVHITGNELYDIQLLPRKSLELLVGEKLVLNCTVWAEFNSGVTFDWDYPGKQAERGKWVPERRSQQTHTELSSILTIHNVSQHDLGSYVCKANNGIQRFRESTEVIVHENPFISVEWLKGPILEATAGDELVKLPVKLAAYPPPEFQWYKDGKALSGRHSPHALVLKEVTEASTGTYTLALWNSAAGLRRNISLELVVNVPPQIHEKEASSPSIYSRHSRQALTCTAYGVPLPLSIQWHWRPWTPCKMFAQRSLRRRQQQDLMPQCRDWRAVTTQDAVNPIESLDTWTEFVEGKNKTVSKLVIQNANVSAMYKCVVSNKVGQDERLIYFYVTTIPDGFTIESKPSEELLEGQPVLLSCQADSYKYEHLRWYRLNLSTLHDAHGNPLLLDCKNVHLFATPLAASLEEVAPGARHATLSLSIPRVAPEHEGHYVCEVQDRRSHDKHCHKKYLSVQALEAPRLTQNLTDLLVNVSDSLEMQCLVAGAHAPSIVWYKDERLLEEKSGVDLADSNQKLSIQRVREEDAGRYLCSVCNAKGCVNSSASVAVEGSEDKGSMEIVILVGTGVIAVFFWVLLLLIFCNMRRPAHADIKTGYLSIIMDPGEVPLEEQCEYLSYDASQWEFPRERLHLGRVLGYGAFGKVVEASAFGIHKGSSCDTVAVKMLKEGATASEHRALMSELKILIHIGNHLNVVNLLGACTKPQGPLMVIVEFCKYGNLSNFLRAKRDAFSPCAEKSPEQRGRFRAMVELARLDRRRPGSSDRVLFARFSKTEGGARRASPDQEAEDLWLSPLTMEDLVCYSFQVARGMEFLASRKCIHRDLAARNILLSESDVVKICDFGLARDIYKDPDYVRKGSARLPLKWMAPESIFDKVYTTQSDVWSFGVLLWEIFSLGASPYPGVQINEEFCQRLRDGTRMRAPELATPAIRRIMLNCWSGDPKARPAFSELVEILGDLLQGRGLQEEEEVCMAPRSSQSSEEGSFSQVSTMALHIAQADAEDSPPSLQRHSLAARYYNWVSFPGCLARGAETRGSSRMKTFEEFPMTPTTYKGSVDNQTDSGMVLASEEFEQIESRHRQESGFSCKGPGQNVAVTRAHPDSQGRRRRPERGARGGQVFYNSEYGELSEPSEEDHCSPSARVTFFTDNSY
NUAK family SNF1-like kinase 1 (Homo sapiens), sequence (O60285 whole entry): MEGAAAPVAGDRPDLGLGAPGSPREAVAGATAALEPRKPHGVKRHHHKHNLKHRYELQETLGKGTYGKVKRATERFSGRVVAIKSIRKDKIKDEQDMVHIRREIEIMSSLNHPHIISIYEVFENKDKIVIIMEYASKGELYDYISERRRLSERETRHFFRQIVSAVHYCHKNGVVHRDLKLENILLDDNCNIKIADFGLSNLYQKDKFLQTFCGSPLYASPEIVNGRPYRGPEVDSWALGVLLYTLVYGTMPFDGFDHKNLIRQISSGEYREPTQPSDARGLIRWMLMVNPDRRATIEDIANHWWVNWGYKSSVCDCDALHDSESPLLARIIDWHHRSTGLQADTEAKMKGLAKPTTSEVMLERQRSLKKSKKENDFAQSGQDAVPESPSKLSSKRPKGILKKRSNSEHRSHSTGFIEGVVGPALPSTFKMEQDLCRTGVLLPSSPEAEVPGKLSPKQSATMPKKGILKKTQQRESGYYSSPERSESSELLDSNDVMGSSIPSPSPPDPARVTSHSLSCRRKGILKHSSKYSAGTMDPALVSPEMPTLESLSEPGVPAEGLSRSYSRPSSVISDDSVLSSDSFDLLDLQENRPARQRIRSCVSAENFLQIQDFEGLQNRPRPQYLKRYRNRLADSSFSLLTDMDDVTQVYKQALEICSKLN
Mast/stem cell growth factor receptor Kit (Homo sapiens), sequence (P10721 whole entry): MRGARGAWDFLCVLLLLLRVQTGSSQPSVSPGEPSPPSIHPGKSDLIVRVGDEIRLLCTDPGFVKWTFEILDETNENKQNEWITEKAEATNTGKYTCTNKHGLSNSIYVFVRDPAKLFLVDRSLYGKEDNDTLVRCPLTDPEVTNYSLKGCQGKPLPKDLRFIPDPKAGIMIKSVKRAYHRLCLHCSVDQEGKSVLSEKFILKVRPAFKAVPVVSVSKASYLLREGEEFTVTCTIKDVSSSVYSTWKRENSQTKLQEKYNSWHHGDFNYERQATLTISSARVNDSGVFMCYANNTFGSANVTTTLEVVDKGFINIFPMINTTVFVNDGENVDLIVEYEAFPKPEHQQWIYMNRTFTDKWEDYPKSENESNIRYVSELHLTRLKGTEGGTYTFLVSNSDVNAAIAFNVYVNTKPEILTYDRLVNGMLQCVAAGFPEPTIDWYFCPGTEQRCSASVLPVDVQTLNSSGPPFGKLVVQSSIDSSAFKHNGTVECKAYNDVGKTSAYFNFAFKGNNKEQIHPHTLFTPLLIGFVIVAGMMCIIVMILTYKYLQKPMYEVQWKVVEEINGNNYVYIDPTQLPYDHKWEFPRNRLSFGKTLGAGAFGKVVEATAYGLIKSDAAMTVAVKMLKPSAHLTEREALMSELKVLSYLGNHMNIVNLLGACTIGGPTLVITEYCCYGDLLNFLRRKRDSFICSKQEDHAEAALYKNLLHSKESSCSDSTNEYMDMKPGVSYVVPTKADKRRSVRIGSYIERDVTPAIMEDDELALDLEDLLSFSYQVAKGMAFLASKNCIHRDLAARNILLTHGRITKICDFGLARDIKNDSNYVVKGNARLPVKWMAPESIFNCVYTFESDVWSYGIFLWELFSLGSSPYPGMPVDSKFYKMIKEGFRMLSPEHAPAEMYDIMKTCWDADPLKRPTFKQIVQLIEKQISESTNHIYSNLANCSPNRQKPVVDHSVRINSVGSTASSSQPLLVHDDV
Serine/threonine-protein kinase WNK3 (Homo sapiens), sequence (Q9BYP7 whole entry): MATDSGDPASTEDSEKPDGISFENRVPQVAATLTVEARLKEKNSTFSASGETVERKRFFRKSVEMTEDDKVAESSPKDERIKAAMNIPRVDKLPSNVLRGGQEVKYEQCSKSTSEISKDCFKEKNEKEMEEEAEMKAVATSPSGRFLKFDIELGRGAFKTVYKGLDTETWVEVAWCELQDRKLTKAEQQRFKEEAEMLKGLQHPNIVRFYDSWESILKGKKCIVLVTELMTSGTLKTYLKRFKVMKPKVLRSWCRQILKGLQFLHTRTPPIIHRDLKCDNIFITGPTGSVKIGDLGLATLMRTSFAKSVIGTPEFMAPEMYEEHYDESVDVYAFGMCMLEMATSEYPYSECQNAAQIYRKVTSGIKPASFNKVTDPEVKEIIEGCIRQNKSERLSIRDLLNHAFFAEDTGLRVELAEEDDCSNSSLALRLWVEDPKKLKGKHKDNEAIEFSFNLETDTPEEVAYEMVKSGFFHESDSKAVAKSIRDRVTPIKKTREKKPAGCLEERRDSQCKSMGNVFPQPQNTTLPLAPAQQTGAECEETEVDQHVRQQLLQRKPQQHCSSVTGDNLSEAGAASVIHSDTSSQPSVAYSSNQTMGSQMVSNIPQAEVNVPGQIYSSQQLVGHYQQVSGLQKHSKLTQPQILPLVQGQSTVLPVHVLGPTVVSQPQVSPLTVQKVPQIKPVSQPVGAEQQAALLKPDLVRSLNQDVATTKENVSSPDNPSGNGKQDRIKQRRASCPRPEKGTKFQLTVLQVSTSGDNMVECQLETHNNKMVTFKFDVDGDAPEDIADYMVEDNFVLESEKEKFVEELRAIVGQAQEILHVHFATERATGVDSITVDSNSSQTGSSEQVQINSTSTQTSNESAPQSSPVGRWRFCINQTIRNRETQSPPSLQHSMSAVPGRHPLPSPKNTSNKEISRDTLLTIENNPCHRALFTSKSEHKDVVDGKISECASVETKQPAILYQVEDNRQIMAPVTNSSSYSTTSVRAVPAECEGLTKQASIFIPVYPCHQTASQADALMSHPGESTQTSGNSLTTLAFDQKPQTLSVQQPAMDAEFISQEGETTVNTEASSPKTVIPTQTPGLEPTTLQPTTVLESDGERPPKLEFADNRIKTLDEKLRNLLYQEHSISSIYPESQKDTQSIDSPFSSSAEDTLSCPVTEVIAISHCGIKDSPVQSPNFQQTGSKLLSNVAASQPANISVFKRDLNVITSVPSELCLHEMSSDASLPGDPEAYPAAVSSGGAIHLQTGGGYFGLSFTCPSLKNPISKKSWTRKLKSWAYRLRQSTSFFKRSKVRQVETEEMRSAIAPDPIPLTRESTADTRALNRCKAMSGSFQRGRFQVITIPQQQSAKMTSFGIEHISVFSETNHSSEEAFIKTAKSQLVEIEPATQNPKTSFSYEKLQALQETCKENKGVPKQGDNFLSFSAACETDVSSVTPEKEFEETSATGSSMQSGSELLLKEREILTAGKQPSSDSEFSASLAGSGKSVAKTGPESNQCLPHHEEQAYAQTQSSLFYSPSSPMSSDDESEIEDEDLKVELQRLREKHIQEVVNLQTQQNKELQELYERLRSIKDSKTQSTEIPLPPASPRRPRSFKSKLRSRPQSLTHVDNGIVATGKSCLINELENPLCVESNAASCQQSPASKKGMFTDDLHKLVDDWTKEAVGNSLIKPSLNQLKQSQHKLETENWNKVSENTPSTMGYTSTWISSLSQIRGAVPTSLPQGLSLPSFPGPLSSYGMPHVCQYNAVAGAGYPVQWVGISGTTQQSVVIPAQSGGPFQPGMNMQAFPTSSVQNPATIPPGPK
Aurora kinase C (Homo sapiens), sequence (Q9UQB9 whole entry): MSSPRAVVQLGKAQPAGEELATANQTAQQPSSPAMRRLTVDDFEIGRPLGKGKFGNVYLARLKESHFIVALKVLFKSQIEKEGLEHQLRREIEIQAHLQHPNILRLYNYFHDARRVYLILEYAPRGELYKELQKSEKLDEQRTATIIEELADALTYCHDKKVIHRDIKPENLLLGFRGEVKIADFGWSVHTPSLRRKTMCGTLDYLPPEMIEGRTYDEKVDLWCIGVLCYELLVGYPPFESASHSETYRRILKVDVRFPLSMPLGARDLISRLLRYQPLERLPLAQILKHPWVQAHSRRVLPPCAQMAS

Activity [1]: 108%
Activity [2]: 116%
Activity [3]: 89%
GI50 [4]: 1.77 µM
GI50 [5]: 1.37 µM
GI50 [7]: 0.289 µM
Activity [10]: 106%
Activity [11]: 100%
Activity [12]: 96%
Activity [13]: 88%
Activity [14]: 115%
Activity [15]: 147%
Activity [16]: 80%
Activity [17]: 104%
Activity [19]: 87%
Activity [20]: 126%
Activity [21]: 53%
Activity [22]: 62%
Activity [23]: 107%
Activity [24]: 100%
Activity [25]: 74%
Activity [26]: 81%
Activity [27]: 73%
Activity [28]: 92%
Activity [29]: 86%
Activity [30]: 93%
Activity [31]: 63%
Activity [32]: 61%
Activity [33]: 82%
Activity [34]: 99%
Compound: O=C1Nc2ncccc2/C1=C1/Nc2ncccc2C1=O
GI50 [6]: 2.47 µM
GI50 [8]: 1.09 µM
GI50 [9]: 1.62 µM
Activity [18]: 63.05%
